Experimental data taken from ChEMBL document CHEMBL4321805, “A Conformational Restriction Strategy for the Identification of a Highly Selective Pyrimido-pyrrolo-oxazine mTOR Inhibitor” (J Med Chem, 2019).

How the values were obtained:
[1] = AUC (0 to 8 hrs) in Sprague-Dawley rat plasma at 5 mg/kg, po by UHPLC-MS analysis; type: ADME, organism-based; parameters: time < 8 hr, dose 5 mg/kg, route oral
In short: (§1)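 Male Sprague Dawley rats (8 weeks old at delivery), single oral dose of 5 mg/kg, formulation at pH 3. Three rats per time point (30 min, 2, 4, 8 h) under isoflurane; heart-puncture blood into lithium-heparin, then brain collected. Plasma and tissue stored at −80 °C. Samples precipitated with acetonitrile containing diazepam internal standard, then LC–MS.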

[2] = AUC (0 to 8 hrs) in Sprague-Dawley rat brain at 5 mg/kg, po by UHPLC-MS analysis; type: ADME, organism-based; parameters: time < 8 hr, dose 5 mg/kg, route oral; conditions: in vivo; in short: as §1
[3] = Stability in Sprague-Dawley rat hepatocytes assessed as parent compound remaining at 5 uM after 3 hrs by LC-MS analysis; type: ADME, cell-based, Hepatocyte; conditions: read-out: Stability
In short: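 Cryopreserved hepatocytes in suspension (200 000 cells/well) in Williams medium E with 2 mM L-glutamine and 25 mM HEPES. Test item at a final 5 μM (0.5% DMSO). Sampled at 0, 15, 60, 90 and 180 min. Precipitated with ACN, then LC–MS. Controls: 7-ethoxycoumarin and hepatocyte-free medium; n = 2.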

CYP1A1 = target: T1, CYP1A1 (Homo sapiens, UniProt P04798); assay: Drug metabolism assessed as recombinant human CYP1A1-mediated compound hydrolysis by measuring parent compound remaining incubated for 60 mins by LC-HRMS analysis; type: ADME; conditions: read-out: Stability
T1 sequence (P04798 whole entry): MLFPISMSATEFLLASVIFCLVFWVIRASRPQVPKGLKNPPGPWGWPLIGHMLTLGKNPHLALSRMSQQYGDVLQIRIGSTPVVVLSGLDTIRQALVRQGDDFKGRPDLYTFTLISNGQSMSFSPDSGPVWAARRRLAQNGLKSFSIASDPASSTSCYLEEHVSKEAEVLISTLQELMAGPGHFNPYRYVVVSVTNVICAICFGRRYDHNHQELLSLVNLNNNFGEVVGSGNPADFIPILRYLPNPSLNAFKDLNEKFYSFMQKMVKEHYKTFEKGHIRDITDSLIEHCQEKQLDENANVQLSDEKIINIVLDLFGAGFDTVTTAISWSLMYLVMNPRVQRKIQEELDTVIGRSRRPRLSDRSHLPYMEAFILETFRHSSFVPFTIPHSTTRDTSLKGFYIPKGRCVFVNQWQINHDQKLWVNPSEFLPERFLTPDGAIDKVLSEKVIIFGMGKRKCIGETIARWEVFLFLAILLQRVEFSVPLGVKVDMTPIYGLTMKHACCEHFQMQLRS
In short: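 Human recombinant CYP1A1 or CYP1A2 Supersomes (25 pmol/mL) incubated with compound at 1 μM (0.25% DMSO) plus NADP+-regenerating cofactors at 37 °C for 60 min. Reaction stopped with ACN containing internal standard. Parent and metabolites expressed as percentage of total peak areas.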

Row | AUC(0-t) at 8 h [1] | AUC [2] | remaining at 3 h, 5 µM [3] | remaining at 1 h (CYP1A1) | Structure (SMILES)
1 | 5730 ng·h/mL | 104 ng·h/g |  |  | C[C@@H]1COCCN1c1nc(-c2cnc(N)cn2)nc2c1C[C@@H]1COCCN21
2 |  |  | 93.6% | 73.3% | C[C@@H]1COCCN1c1nc(-c2cnc(N)nc2)nc2c1C[C@@H]1COCCN21
